According to ChEMBL document CHEMBL1122852, “Imidazo[1,5-d][1,2,4]triazines as potential antiasthma agents” (J Med Chem, 1985):

Species on record: Homo sapiens
Assay: Inhibitory activity against histamine release from antigen-challenged, sensitized human basophils
Type: functional
Details: not given
Method in brief: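 Histamine release was induced by antigen challenge of sensitized human basophils in vitro. Compounds were first screened at a single concentration. Those reducing release by more than 50% went on to concentration-response testing to estimate IC50. Values are given with standard error and number of experiments.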

Row | Structure (SMILES) | IC50 [µM]
1 | C=CCn1nc(C)c2c(C)nc(CCC)n2c1=O | > 48

Same assay, conditions: Homo sapiens

Row | Structure (SMILES) | IC50 [µM]
2 | COCc1nc(C)c2c(C)nnc(O)n12 | > 48
3 | CCCc1nnc(SC)n2c(CCC)nc(C)c12 | > 48
4 | CCCc1nc(C)c2cnnc(S)n12 | 10
5 | CCc1nc(C)c2cnnc(S)n12 | > 48
6 | CCCc1nc(C)c2c(C(C)C)nnc(S)n12 | > 48
7 | C=CCn1nc(C)c2c(C)nc(CCC)n2c1=O | 69
8 | Cc1nc(C(C)C)n2c(O)nnc(-c3ccccc3)c12 | > 48
9 | COCc1ncc2cnnc(NCCN(C)C)n12 | > 48
10 | COCc1ncc2cnnc(SC)n12 | > 48
11 | CCc1nc(C)c2cnn(CC)c(=O)n12 | 75.6
12 | CCOC(=O)Cn1ncc2cnc(COC)n2c1=O | > 48
13 | CCCc1nc(C)c2c(C)nn(CCC)c(=O)n12 | > 48
14 | CCCc1nc(C)c2c(CC)nnc(S)n12 | > 48
15 | CN(C)CCNc1nncc2cncn12 | > 48
16 | COCc1ncc2n1C(NCCN(C)C)NN=C2NCCN(C)C (stereo not given) | > 48
17 | C=CCn1ncc2cnc(-c3ccc(OC)cc3)n2c1=O | > 48
18 | CSc1nncc2c(C)nc(C(C)C)n12 | > 48
19 | CSc1nncc2c(C)ncn12 | > 48
20 | CCCc1nc(Br)c2cnnc(O)n12 | > 48
21 | C=CCn1ncc2c(C)nc(C(C)(C)C)n2c1=O | > 48
22 | CC(C)(C)c1ncc2cnnc(O)n12 | > 48
23 | CCCc1nc(C)c2cnnc(SC)n12 | > 48
24 | CCCc1ncc2c(C)nnc(S)n12 | > 48

Row | Structure (SMILES) | IC50 [µM]
25 | Cc1ncc2cnnc(O)n12 | > 48
26 | C=CCSc1nncc2cnc(COC)n12 | 79
27 | CSc1nnc(C)c2c(C)nc(C)n12 | > 48
28 | Cc1nc(C)n2c(=O)n(C)ncc12 | > 48
29 | C=CCn1ncc2c(C)ncn2c1=O | > 48
30 | Cc1nnc(S)n2cncc12 | > 48
31 | c1ncn2c(NC34CC5CC(CC(C5)C3)C4)nncc12 | > 48
32 | COCc1ncc2cnnc(O)n12 | > 48
33 | CCCc1nc(C)c2c(C(C)C)nnc(O)n12 | > 48
34 | C=CCSc1nncc2cnc(CCC)n12 | > 48
35 | C=CCSc1nncc2cnc(C)n12 | 61
36 | CCCc1nc(C)c2c(C)nn(CC(=O)O)c(=O)n12 | > 48
37 | CCc1ncn2c(S)nncc12 | > 48
38 | Cc1ncn2c(Nc3cccnc3)nncc12 | > 48
39 | Cc1ncn2c(N(C)C)nncc12 | > 48
40 | Sc1nncc2cnc(-c3ccccc3)n12 | > 48
41 | CCCc1nc(C)c2c(C)nnc(S)n12 | 45
42 | CCCc1nc(C)n2c(O)nncc12 | > 48
43 | C=CCn1nc(CCC)c2c(C)nc(CCC)n2c1=O | 29
44 | CCCC1NN=C(SC)n2c1cnc2C (stereo not given) | > 48
45 | CCCc1nnc(S)n2c(CCC)nc(C)c12 | > 48
46 | Cc1nc(C)n2c(S)nncc12 | > 48
47 | CCCc1nc(C)c2c(C)nn(CC(=O)c3ccccc3)c(=O)n12 | > 48

Row | Structure (SMILES) | IC50 [µM]
48 | C=CCn1ncc2c(CCC)ncn2c1=O | > 48
49 | CCCc1ncn2c(S)nncc12 | > 48
50 | CCCc1nc(C)c2cnn(CC(O)CO)c(=O)n12 (stereo not given) | > 48
51 | CSc1nncc2cnc(C)n12 | > 48
52 | CCOC(=O)C(C)Sc1nncc2cncn12 (stereo not given) | > 48
53 | CCc1nnc(O)n2c(C)nc(C)c12 | > 48
54 | CCCc1nc(C)c2cnn(CC)c(=O)n12 | > 48
55 | CCCc1ncc2c(C)nnc(SC)n12 | > 48
56 | C=C=Cn1nc(C)c2c(C)nc(CCC)n2c1=O | > 48
57 | CSc1nnc(-c2ccccc2)c2c(C)nc(C(C)C)n12 | > 48
58 | CSc1nncc2c(C)nc(C)n12 | > 48
59 | CCc1nnc(O)n2c(CC)nc(C)c12 | 24
60 | C=CCSc1nncc2c(CC)ncn12 | > 48
61 | CCCc1ncc2c(C)nnc(O)n12 | > 48
62 | Cc1ncn2c(NN)nncc12 | > 48
63 | CCc1ncn2c(O)nncc12 | > 48
64 | Cc1nc(-c2ccccc2)n2c(O)nncc12 | > 48
65 | c1coc(CNc2nncc3cncn23)c1 | > 48
66 | CCOC(=O)Cn1ncc2c(C)ncn2c1=O | > 48
67 | Oc1nncc2cnc(Cc3ccccc3)n12 | > 48
68 | CNc1nncc2cncn12 | > 48
69 | Oc1nncc2c(Br)nc(Cc3ccccc3)n12 | > 48
70 | CCCc1nc(C)c2cnn(CC3CC3)c(=O)n12 | > 48

Row | Structure (SMILES) | IC50 [µM]
71 | Cn1ncc2cnc(Cc3ccccc3)n2c1=O | > 48
72 | CC(C)CCSc1nncc2cncn12 | 9
73 | CCCc1nc(C)c2c(C)nn(CC)c(=O)n12 | > 48
74 | O=C(CSc1nncc2cncn12)c1ccccc1 | > 48
75 | CCCc1nc(C)c2c(-c3ccccc3)nnc(SC)n12 | > 48
76 | Cc1nnc(S)n2c(C)nc(C)c12 | > 48
77 | C(=C\CSc1nncc2cncn12)/CSc1nncc2cncn12 | > 48
78 | Cc1ncc2cnnc(S)n12 | > 48
79 | CCO/C(O)=C\c1nncc2cncn12 | > 48
80 | C=CCn1ncc2c(CC)ncn2c1=S | > 48
81 | CCc1nc(C)c2c(-c3ccccc3)nnc(O)n12 | > 48
82 | CC(C)c1ncn2c(O)nncc12 | > 48
83 | CCCc1nc(C)c2cnn(C)c(=O)n12 | 20
84 | COc1ccc(-c2ncc3cnnc(O)n23)cc1 | > 48
85 | C=CCn1ncc2cnc(C)n2c1=S | > 48
86 | CCCOc1ccccc1-c1ncc2cnnc(O)n12 | > 48
87 | CCc1nc(C)c2c(-c3ccccc3)nnc(SC)n12 | > 48
88 | CCc1nnc(O)n2c(C(C)CC)nc(C)c12 (stereo not given) | 45
89 | CCCc1ncn2c(O)nncc12 | > 48
90 | C=CCn1ncc2cnc(C)n2c1=O | > 48
91 | CCc1nc(C)c2cnnc(O)n12 | > 48
92 | CCCc1nc(C)c2c(C)nn(CC(O)CO)c(=O)n12 (stereo not given) | > 48
93 | C=CCn1ncc2cnc(COC)n2c1=O | > 48

Row | Structure (SMILES) | IC50 [µM]
94 | Cc1ncn2c(Nc3cccs3)nncc12 | > 48
95 | CCCc1nc(C)c2c(C)nn(Cc3ccccc3)c(=O)n12 | > 48
96 | CCCc1nc(C)c2c(C)nn(CC(=O)OCC)c(=O)n12 | > 48
97 | CCOC(=O)/C(=C(\O)OCC)c1nncc2cncn12 | > 48
98 | C=CCn1ncc2c(C)nc(CCC)n2c1=S | > 48
99 | Cc1nc(C(C)C)n2c(O)nncc12 | > 48
100 | c1ncn2c1C(NC1CCCC1)NN=C2NC1CCCC1 (stereo not given) | > 48
101 | CCc1nc(C)c2cnnc(SC)n12 | > 48
102 | O/C(=C/c1nncc2cncn12)c1ccccc1 | 38
103 | CCOC(=O)CSc1nncc2c(C)nc(C)n12 | > 48
104 | Cc1nc(Cc2ccccc2)n2c(O)nncc12 | > 48
105 | CCCc1nc(C)c2c(C3CC3)nnc(O)n12 | > 48
106 | CCCc1nc(Br)c2c(Br)nnc(O)n12 | 48
107 | CCCc1nc(C)c2cnnc(SCC(=O)OCC)n12 | > 48
108 | c1ncn2c(NC3CCCC3)nncc12 | > 48
109 | CCCc1nn(C)c(=O)n2c(CCC)nc(C)c12 | 18
110 | CCc1nnc(O)n2c(C(C)(C)C)nc(C)c12 | 26
111 | CCCc1nc(C)c2c(C)nn(C)c(=O)n12 | > 48
112 | CCCCc1nnc(O)n2c(CCC)nc(C)c12 | > 48
113 | C=CCn1ncc2cnc(Cc3ccccc3)n2c1=O | > 48
114 | Cc1ncn2c(O)nncc12 | > 48
115 | Oc1nncc2cncn12 | > 48
116 | C=CCn1ncc2c(Br)nc(Cc3ccccc3)n2c1=O | > 48

Row | Structure (SMILES) | IC50 [µM]
117 | CC(=O)N(C1=NNCC1)c1nncc2c(C)ncn12 | > 48
118 | CCCCCCCCCCCCCCCCCc1ncc2cnnc(S)n12 | > 48
119 | CSc1nncc2c(C(C)C)ncn12 | > 48
120 | C=CCSc1nncc2c(C)nc(C)n12 | 59
121 | CCCc1nc(C)c2c(C)nnc(SC)n12 | > 48
122 | CCCc1nc(C)c2c(-c3ccccc3)nnc(Nc3cc[nH]n3)n12 | > 48
123 | C=CCn1ncc2c(C)nc(C(C)C)n2c1=O | > 48
124 | CCn1ncc2cncn2c1=S | > 48
125 | Oc1nnc(-c2ccccc2)c2cncn12 | 19
126 | C=CCn1ncc2c(C)nc(CCC)n2c1=O | 40
127 | C=CCn1ncc2c(CC)ncn2c1=O | > 48
128 | Oc1nncc2cnc(-c3ccccc3)n12 | > 48
129 | C=CCSc1nncc2cnc(-c3ccccc3)n12 | > 48
130 | c1ncn2c(N3CCCCC3)nncc12 | > 48
131 | C=CCn1ncc2c(Br)nc(CCC)n2c1=O | > 48
132 | Cc1nc(C(C)(C)C)n2c(O)nncc12 | 31
133 | CCOC(=O)Cn1ncc2cncn2c1=O | > 48
134 | COCc1nc(Br)c2cnnc(O)n12 | > 48
135 | c1ccc(-c2cn[nH]c2Nc2nncc3cncn23)cc1 | 10
136 | c1nc(Nc2nncc3cncn23)n[nH]1 | 46
137 | CCCc1ncn2c(SC)nncc12 | > 48
138 | CCCc1nnc(O)n2c(C)nc(C)c12 | > 48
139 | C=CCSc1nncc2c(C)nc(-c3ccccc3)n12 | > 48

Row | Structure (SMILES) | IC50 [µM]
140 | CCCc1nc(C)c2n1C(SC)=NNC2c1ccccc1 (stereo not given) | > 48
141 | C=CCn1ncc2cncn2c1=O | > 48
142 | COCc1nc(Br)c2c(Br)nnc(O)n12 | > 48
143 | Cc1nc(-c2ccccc2)n2c(S)nncc12 | > 48
144 | CCCc1nc(C)c2cnn(CC(=O)OCC)c(=O)n12 | > 48
145 | CCOC(=O)CSc1nncc2c(C)ncn12 | > 48
146 | Cc1nc(CC(C)(C)C)n2c(O)nncc12 | > 48
147 | Sc1nncc2cnc(-c3cccc(Cl)c3)n12 | > 48
148 | CCCc1nc(C)c2c(CC)nnc(SC)n12 | > 48
149 | Cc1ncn2c(NCc3ccco3)nncc12 | > 48
150 | CCCc1nnc(O)n2c(C)ncc12 | > 48
151 | C=CCn1nc(Br)c2c(Br)nc(CCC)n2c1=O | > 48
152 | c1ccc(CNc2nncc3cncn23)cc1 | > 48
153 | CCCc1ncc2cnnc(SC)n12 | > 48
154 | C=CCn1ncc2c(C)nc(C)n2c1=O | 73
155 | CCCc1ncc2cnnc(O)n12 | > 48
156 | COCc1ncc2cnnc(S)n12 | > 48
157 | CCCc1nc(C)c2c(-c3ccccc3)nnc(O)n12 | > 48
158 | Sc1nncc2cncn12 | > 48
159 | CCCc1nc(C)c2c(C(C)C)nnc(SC)n12 | > 48
160 | Cc1nc(C)n2c(O)nncc12 | > 48
